Active and inactive are the calls of the source. The rule behind the calls is not given here.
Key:
MDA-MB-231 = assay: Antiproliferative activity against human MDA-MB-231 cells assessed as growth inhibition after 72 hrs by MTT assay; type: functional; conditions: MDA-MB-231, 72 h
How it was run: (§1)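 ATCC-sourced cells seeded at 4000 per well and left 12 h, then medium exchanged for fresh medium carrying graded compound concentrations for 72 h. MTT (5 mg/mL, 10 µl) added for 3 h, formazan dissolved in DMSO, absorbance read at 540 nm. GI50 taken from dose-response curve; mean ± SEM of three independent experiments.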

K562 = assay: Antiproliferative activity against human K562 cells assessed as growth inhibition after 72 hrs by MTT assay; type: functional; conditions: K562, 72 h; how it was run: as §1
HepG2 = assay: Antiproliferative activity against human HepG2 cells assessed as growth inhibition after 72 hrs by MTT assay; type: functional; conditions: HepG2, 72 h; how it was run: as §1
HT-29 = assay: Antiproliferative activity against human HT-29 cells assessed as growth inhibition after 72 hrs by MTT assay; type: functional; conditions: HT-29, 72 h; how it was run: as §1
[1] = molecular target: T1, DNA topoisomerase (Bos taurus) (UniProt A0JN73); assay: Inhibition of calf thymus Topoisomerase 1-mediated relaxation of supercoiled pBR322 DNA at 100 uM after 30 mins by gel electrophoresis
T1 sequence (whole entry): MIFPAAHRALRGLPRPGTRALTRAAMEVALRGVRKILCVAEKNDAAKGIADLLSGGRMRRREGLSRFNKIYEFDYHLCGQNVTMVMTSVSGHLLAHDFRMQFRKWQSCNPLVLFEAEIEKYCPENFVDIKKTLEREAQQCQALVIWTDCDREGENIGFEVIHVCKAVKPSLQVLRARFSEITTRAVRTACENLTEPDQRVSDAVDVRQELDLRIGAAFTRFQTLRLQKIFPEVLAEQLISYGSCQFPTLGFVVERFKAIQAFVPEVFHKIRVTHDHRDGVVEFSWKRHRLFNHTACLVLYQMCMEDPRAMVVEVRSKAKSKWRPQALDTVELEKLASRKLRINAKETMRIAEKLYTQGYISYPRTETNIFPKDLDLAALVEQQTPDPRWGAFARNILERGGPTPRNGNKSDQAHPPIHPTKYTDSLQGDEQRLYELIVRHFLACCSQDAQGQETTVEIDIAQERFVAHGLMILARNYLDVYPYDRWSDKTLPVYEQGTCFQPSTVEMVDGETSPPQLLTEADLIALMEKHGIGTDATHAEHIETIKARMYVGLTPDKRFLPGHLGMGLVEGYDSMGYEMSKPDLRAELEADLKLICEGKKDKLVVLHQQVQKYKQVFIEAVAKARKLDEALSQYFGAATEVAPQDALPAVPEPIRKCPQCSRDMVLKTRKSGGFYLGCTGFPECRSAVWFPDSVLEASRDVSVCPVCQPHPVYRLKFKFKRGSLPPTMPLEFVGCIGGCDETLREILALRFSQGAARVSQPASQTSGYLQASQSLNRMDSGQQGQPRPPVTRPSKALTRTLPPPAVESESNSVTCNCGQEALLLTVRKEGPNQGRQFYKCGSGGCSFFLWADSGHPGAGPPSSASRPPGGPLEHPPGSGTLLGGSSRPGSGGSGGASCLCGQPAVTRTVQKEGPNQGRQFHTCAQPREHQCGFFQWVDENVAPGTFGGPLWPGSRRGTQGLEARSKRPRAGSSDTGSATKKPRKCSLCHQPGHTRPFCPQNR
How it was run: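 Supercoiled pBR322 DNA incubated with 1 unit calf thymus topoisomerase I, with or without compound at 100 µM, 30 min at 37 °C. Stopped with 10% SDS, run on 1% agarose gel, stained 15 min with DNA gel stain and imaged under UV. Controls without enzyme included.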

SMILES	GI50 (MDA-MB-231) [µM]	GI50 (K562) [µM]	GI50 (HepG2) [µM]	GI50 (HT-29) [µM]	inhibition [1]
COc1cc(-c2c3c4cc(OC)c(O)cc4oc(=O)c3n3ccc4cc(O)c(OC)cc4c23)ccc1O [LAMELLARIN D]	0.32	0.08	0.09	4.47	Active
COc1cc(-c2c3c4cc(OC)c(O)c(CN5CCCCC5)c4oc(=O)c3n3ccc4cc(O)c(OC)cc4c23)ccc1O	7.25	1.95	6.99	2.5	Active
COc1cc(-c2c3c4cc(OC)c(O)c(CN(C)C)c4oc(=O)c3n3ccc4c(CN(C)C)c(O)c(OC)cc4c23)ccc1O	9.89	9.62	> 50	5.68	Active
COc1cc(-c2c3n(c4c(=O)oc5cc(O)c(OC)cc5c24)CCc2cc(O)c(OC)cc2-3)ccc1O	17.9	1.61	2.14	40.8	inactive
COc1cc2c(cc1O)oc(=O)c1c2c(-c2cc(CN(C)C)c(O)c(OC)c2)c2c3cc(OC)c(O)cc3ccn21	3.98	1.85	30.1	6.41	inactive
COc1cc(-c2c3c4cc(OC)c(O)c(CN5CCOCC5)c4oc(=O)c3n3ccc4cc(O)c(OC)cc4c23)ccc1O	4.87	2.25	3.69	2.64	Active
COc1cc(-c2c3c4cc(OC)c(O)cc4oc(=O)c3n3ccc4c(CN5CCOCC5)c(O)c(OC)cc4c23)ccc1O	19.9	2.84	4.47	13	Active
CCCN(CCC)Cc1c(O)c(OC)cc2c1oc(=O)c1c2c(-c2ccc(O)c(OC)c2)c2c3cc(OC)c(O)cc3ccn21	9.75	2.37	6.83	2.92	Active
CCCN(CCC)Cc1c(O)c(OC)cc2c1oc(=O)c1c2c(-c2ccc(O)c(OC)c2)c2c3cc(OC)c(O)c(CN(C)C)c3ccn21	6.15	7.16	15.8	2.83	Active
COc1cc(-c2c3c4cc(OC)c(O)cc4oc(=O)c3n3ccc4c(CN5CCCCC5)c(O)c(OC)cc4c23)ccc1O	33.1	9.94	21.3	18.3	Active
COc1cc(-c2c3c4cc(OC)c(O)cc4oc(=O)c3n3ccc4c(CN(C)C)c(O)c(OC)cc4c23)ccc1O	13.1	1.34	6.37	15	Active
COc1cc(-c2c3c4cc(OC)c(O)c(CN(C)C)c4oc(=O)c3n3ccc4cc(O)c(OC)cc4c23)ccc1O	3.3	0.43	2.63	5.46	inactive
CCN(CC)Cc1c(O)c(OC)cc2c1oc(=O)c1c2c(-c2ccc(O)c(OC)c2)c2c3cc(OC)c(O)cc3ccn21	5.78	1.04	5.04	2.52	Active
